INS-1E ATP HTS = rescue of cytokine-induced death in INS-1E beta cells. INS-1E cytokine-induced death, ATP luminescence, 48 h; normalised: neutral wells 0, positive control 100. protection from cytokine-induced ATP loss, % at 10 µM. actives 0.1% (n = 20,000). AID 488910;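 active = mean replicate protection from cytokine-induced ATP loss at least 50% and at least 75% of replicates each reaching 50%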
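Assay system: INS-1E rat insulinoma cells. Amount: 8000 cells per well. Medium: phenol-red-free RPMI with 5% fetal bovine serum. Reagent: IL-1β, TNF-α and IFN-γ cytokine mix. Doses: one compound concentration, pin transfer. Schedule: 48 h co-treatment, 10 min post-lysis read. Detection: CellTiter-Glo luminescence measuring cellular ATP.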
T cruzi HTS = intracellular Trypanosoma cruzi inhibition; intracellular Trypanosoma cruzi in host cells, plate reader; AID 651903; activity score (inhibition), % at 5.01 µM; actives 4.9% (n = 22,000); in the data active = activity score above about 55%;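 also: parasites and compound incubated about four days before reading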
A1 apoptosis 2 = A1 inhibition read as caspase activation; AID 2465; 24,000 tested, under 10 active; caspase activation, % (no concentration beside the values); MEF A1-2A-BIM cells, caspase-Glo luminescence, 3 h; percent of clofoctol response, DMSO zero; in the data active = caspase activation above about 5.9%
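Evaluation: Caspase-3/7 activity from luminescence increase | Assay system: A1-2A-BIM mouse embryonic fibroblasts | Quantity: 2500 MEF cells/well | Medium: RPMI-1640 plus 10% FBS | Detection: Caspase-Glo 3/7 luminescence, 1 h at room temperature | Dosing: 50 nL compound per well, pinned | Timing: Cells settled overnight, compound exposure 3 h at 37 °C, 5% CO2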
Of the large screens only hits and unclear results are named; the others gave an inactive call. This is one part of a sample in which hits are shown more often than they occur.

C[C@H](CO)N1C[C@H](C)[C@H](CN(C)Cc2cccc(C(F)(F)F)c2)Oc2ncc(-c3cc4ccccc4o3)cc2C1=O	T cruzi HTS 90.2 (no result: INS-1E ATP HTS, A1 apoptosis 2)
Cc1ccc(S(=O)(=O)NC2CCN(Cc3cccc(OCCO)c3)CC2)cc1	none (no result: INS-1E ATP HTS, T cruzi HTS)
CNC[C@H]1Oc2ccc(NS(=O)(=O)c3ccc(OC)cc3)cc2CC(=O)N([C@H](C)CO)C[C@H]1C	none
C[C@H]1CN([C@@H](C)CO)C(=O)Cc2cc(NS(=O)(=O)c3ccc(Cl)cc3)ccc2O[C@@H]1CN(C)Cc1ccccc1	T cruzi HTS 68.6 (no result: A1 apoptosis 2)
COc1ccc(S(=O)(=O)Nc2ccc3c(c2)CC(=O)N([C@H](C)CO)C[C@H](C)[C@H](CN(C)Cc2ccc(Oc4ccccc4)cc2)O3)cc1	none (no result: A1 apoptosis 2)
C[C@H]1CN([C@@H](C)CO)C(=O)c2cccc(NC(=O)c3ccncc3)c2O[C@H]1CN(C)Cc1ccc2c(c1)OCO2	T cruzi HTS 62
COc1ccc(S(=O)(=O)Nc2cccc3c2O[C@H](CN(C)Cc2ccc(C(=O)O)cc2)[C@H](C)CN([C@@H](C)CO)C3=O)cc1	none
C[C@@H]1CN([C@H](C)CO)C(=O)Cc2cc(NS(=O)(=O)c3ccccc3)ccc2O[C@@H]1CN(C)Cc1ccc(Cl)c(Cl)c1	T cruzi HTS 65.3
COC(=O)CCCCCCC(=O)N/N=C/c1ccc(S(=O)(=O)O)o1	none
COc1ccc(Br)c(/C=N/NC(=O)c2cccc(C(=O)NO)c2)c1	none
C[C@H]1CN([C@@H](C)CO)C(=O)Cc2cc(NS(=O)(=O)c3ccc(Cl)cc3)ccc2O[C@H]1CN(C)Cc1ccccc1	T cruzi HTS 75.5 (no result: A1 apoptosis 2)
C[C@@H]1CCCCO[C@@H](CN(C)Cc2ccc(Cl)c(Cl)c2)[C@@H](C)CN([C@H](C)CO)C(=O)c2cc(NS(=O)(=O)c3ccccc3)ccc2O1	T cruzi HTS 66 (no result: A1 apoptosis 2)
COc1ccc(S(=O)(=O)Nc2ccc3c(c2)CC(=O)N([C@H](C)CO)C[C@H](C)[C@H](CN(C)Cc2ccc(-c4ccccc4)cc2)O3)cc1	none
C[C@H](CO)N1C[C@H](C)[C@H](CN(C)Cc2ccc(C(F)(F)F)cc2)Oc2c(NC(=O)c3nc4ccccc4s3)cccc2C1=O	T cruzi HTS 67
C[C@@H]1CN([C@@H](C)CO)C(=O)Cc2cc(NS(=O)(=O)c3ccc(Cl)cc3)ccc2O[C@H]1CN(C)C(=O)Nc1ccc2c(c1)OCO2	none (no result: INS-1E ATP HTS, T cruzi HTS)
O=C(CCCCCC(=O)N/N=C/c1cccnc1Br)NO	none (no result: INS-1E ATP HTS, T cruzi HTS)
C[C@@H]1CN([C@@H](C)CO)C(=O)Cc2cc(NC(=O)Nc3ccc4c(c3)OCO4)ccc2O[C@@H]1CN(C)Cc1ccc2c(c1)OCO2	none (no result: A1 apoptosis 2)
Cc1ccc(S(=O)(=O)Nc2ccc3c(c2)C(=O)N([C@H](C)CO)C[C@@H](C)[C@@H](CN(C)Cc2ccc(Cl)c(Cl)c2)OCCCC[C@H](C)O3)cc1	none (no result: INS-1E ATP HTS, T cruzi HTS)
C[C@@H]1CCCCO[C@@H](CN(C)Cc2ccc(Cl)c(Cl)c2)[C@@H](C)CN([C@@H](C)CO)C(=O)c2cc(NS(=O)(=O)c3ccc(F)cc3)ccc2O1	none (no result: INS-1E ATP HTS, T cruzi HTS)
C[C@H]1CN([C@@H](C)CO)C(=O)c2cccc(NC(=O)c3nc4ccccc4s3)c2O[C@H]1CN(C)S(=O)(=O)c1ccccc1	T cruzi HTS 76.7 (no result: A1 apoptosis 2)
COc1ccc(S(=O)(=O)Nc2ccc3c(c2)CC(=O)N([C@@H](C)CO)C[C@@H](C)[C@@H](CN(C)Cc2ccc(-c4ccccc4)cc2)O3)cc1	T cruzi HTS 64
C[C@@H]1CCCCO[C@H](CN(C)Cc2ccc(Cl)c(Cl)c2)[C@@H](C)CN([C@H](C)CO)C(=O)c2cc(NS(=O)(=O)c3ccc(F)cc3)ccc2O1	T cruzi HTS 65 (no result: A1 apoptosis 2)
Cc1noc(C)c1S(=O)(=O)Nc1ccc2c(c1)CC(=O)N([C@H](C)CO)C[C@H](C)[C@H](CN(C)Cc1ccc(C(=O)Nc3ccccc3N)cc1)O2	T cruzi HTS 76 (no result: A1 apoptosis 2)
Cc1noc(C)c1S(=O)(=O)N(C)C[C@H]1Oc2ccc(NS(=O)(=O)c3ccc(Cl)cc3)cc2C(=O)N([C@@H](C)CO)C[C@H]1C	none
COc1ccc(CN(C)C[C@@H]2Oc3ccc(NS(=O)(=O)c4cccs4)cc3CC(=O)N([C@@H](C)CO)C[C@H]2C)cc1	none (no result: INS-1E ATP HTS, T cruzi HTS)
C[C@@H]1CN([C@H](C)CO)C(=O)Cc2cc(NC(=O)Nc3ccc(F)cc3)ccc2O[C@H]1CN(C)Cc1ccc(C(=O)Nc2ccccc2N)cc1	none (no result: A1 apoptosis 2)
C[C@@H]1CN([C@@H](C)CO)C(=O)c2cc(NC(=O)Cc3ccccc3)ccc2O[C@@H](C)CCCCO[C@H]1CN(C)C(=O)Nc1ccccc1	none (no result: INS-1E ATP HTS, T cruzi HTS)
C[C@H](CO)N1C[C@H](C)[C@H](CN(C)Cc2ccc(C(=O)Nc3ccccc3N)cc2)Oc2ccc(NC(=O)CCC(F)(F)F)cc2CC1=O	none
COc1ccc(S(=O)(=O)Nc2ccc3c(c2)C(=O)N([C@@H](C)CO)C[C@H](C)[C@@H](CN(C)Cc2ccc(Cl)c(Cl)c2)OCCCC[C@@H](C)O3)cc1	none (no result: INS-1E ATP HTS, T cruzi HTS)
COc1ccc(S(=O)(=O)N(C)C[C@@H]2Oc3ncc(-c4cccc(C(F)(F)F)c4)cc3C(=O)N([C@H](C)CO)C[C@@H]2C)cc1	none (no result: INS-1E ATP HTS)
C=C[C@@H](COC(C)=O)NS(=O)(=O)c1ccc(Br)cc1	none (no result: INS-1E ATP HTS, T cruzi HTS)
NC(=O)NCC#Cc1ccc2c(c1)[C@]1(C(=O)N2)[C@H](c2ccc(OCCO)cc2)N2[C@H](c3ccccc3)[C@H](c3ccccc3)OC(=O)[C@H]2[C@@H]1C(=O)Nc1nc2ccccc2s1	none (no result: INS-1E ATP HTS, T cruzi HTS)
COC(=O)c1ccc(/C=N/NC(=O)c2ccccn2)cc1	none (no result: INS-1E ATP HTS, T cruzi HTS)
C[C@@H]1CN([C@@H](C)CO)C(=O)c2cccc(NC(=O)c3nc4ccccc4s3)c2O[C@H]1CN(C)Cc1ccccc1	none
C[C@H](CO)N1C[C@H](C)[C@H](CN(C)C(=O)Nc2ccc(F)cc2)OCCCC[C@H](C)Oc2ccc(NC(=O)Nc3ccc(F)cc3)cc2C1=O	none (no result: INS-1E ATP HTS, T cruzi HTS)
C[C@@H]1CN([C@@H](C)CO)C(=O)c2cc(NC(=O)Nc3ccc(C(F)(F)F)cc3)ccc2O[C@@H]1CN(C)CC1CCCCC1	T cruzi HTS 70.5
COc1ccc(C#Cc2cnc3c(c2)C(=O)N([C@H](C)CO)C[C@H](C)[C@H](CN(C)Cc2cccc(C(F)(F)F)c2)O3)cc1OC	T cruzi HTS 84 (no result: INS-1E ATP HTS)
C[C@@H]1CN([C@H](C)CO)C(=O)Cc2cc(NC(=O)Nc3ccc(C(F)(F)F)cc3)ccc2O[C@H]1CN(C)Cc1ccc(Oc2ccccc2)cc1	T cruzi HTS 61.6
COc1ccc(S(=O)(=O)Nc2ccc3c(c2)CC(=O)N([C@H](C)CO)C[C@H](C)[C@@H](CN(C)Cc2ccc(-c4ccccc4)cc2)O3)cc1	none (no result: INS-1E ATP HTS, T cruzi HTS)
C[C@H](CO)N1C[C@H](C)[C@H](CN(C)Cc2ccc(C(=O)Nc3ccccc3N)cc2)Oc2ccc(NC(=O)Nc3ccc(C(F)(F)F)cc3)cc2CC1=O	T cruzi HTS 82.0 (no result: A1 apoptosis 2)
C[C@@H]1CN([C@@H](C)CO)C(=O)Cc2cc(NS(=O)(=O)c3ccc(Cl)cc3)ccc2O[C@H]1CN(C)Cc1ccccc1	none (no result: INS-1E ATP HTS, T cruzi HTS)
C[C@@H]1CN([C@@H](C)CO)C(=O)c2cc(NC(=O)Nc3ccc(C(F)(F)F)cc3)ccc2O[C@@H]1CN(C)S(=O)(=O)c1ccc(F)cc1	T cruzi HTS 68
C[C@@H]1CN([C@@H](C)CO)C(=O)c2cccc(NC(=O)c3nc4ccccc4s3)c2O[C@H]1CN(C)Cc1ccc(C(F)(F)F)cc1	T cruzi HTS 64
COc1ccc(NC(=O)Nc2ccc3c(c2)C(=O)N([C@H](C)CO)C[C@H](C)[C@@H](CN(C)Cc2ccc(Cl)c(Cl)c2)OCCCC[C@@H](C)O3)cc1	T cruzi HTS 59
COc1ccc(S(=O)(=O)Nc2ccc3c(c2)CC(=O)N([C@@H](C)CO)C[C@H](C)[C@H](CN(C)Cc2ccccc2)O3)cc1	none

High-throughput results: PubChem, Broad Institute
